A selection: hits, their analogues and other compounds. The true share with any hit is near 0.7%.
procasp7 counter: procaspase-7 activators, primary screen, counter-screen for procaspase-3 activator project, biochemical, absorbance, HTS, human; recombinant procaspase-7, Ac-DEVD-pNA absorbance 405 nm; D23A/D198A/D206A triple mutant, cannot self-cleave; scale: DMSO 0, 5 µM enzyme 100; activation, % at 8.5 µM; hit rate 0.093% among 330,000;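 active = percent activation above the screen-wide mean plus 3 SD, cut at about 25% in these data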
Target sequence (P55210 whole entry D23A/D198A/D206A): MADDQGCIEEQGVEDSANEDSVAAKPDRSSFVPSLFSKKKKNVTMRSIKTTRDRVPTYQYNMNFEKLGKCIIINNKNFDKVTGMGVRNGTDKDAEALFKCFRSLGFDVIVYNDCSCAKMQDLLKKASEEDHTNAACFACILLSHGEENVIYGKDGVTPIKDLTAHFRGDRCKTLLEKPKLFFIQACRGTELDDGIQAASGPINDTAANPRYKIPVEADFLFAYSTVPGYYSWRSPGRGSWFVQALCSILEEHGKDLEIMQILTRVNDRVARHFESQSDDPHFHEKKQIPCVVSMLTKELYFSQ
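System: Uncleavable procaspase-7 mutant enzyme; Amount: 2 µM procaspase-7 mutant as dispensed; Schedule: 1 h compound preincubation, 2 h substrate cleavage, 25 °C; Measured by: 405 nm absorbance of p-nitroaniline; Evaluation: percent activation from buffer-corrected 0–120 min absorbance change; Control set: low DMSO alone, high DMSO plus 5 µM PC-7.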
FXN GAA850 act: FXN promoter activators, primary screen, cell-based, luciferase luminescence, HEK293 lucGAA850 | activation, % at 6 µM | hit rate 0.56% among 360,000 | AID 540364, 2011 | HEK293 lucGAA850 FXN promoter luciferase reporter, 24 h; percent of 10 µM SAHA response;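 active = activation above the average of all compounds screened plus 3 SD, cutoff fixed separately per campaign, cut at about 7.5% in these data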
procasp3 activ: activators of human procaspase-3 D3A mutant, primary screen, biochemical, absorbance, PC-3 D3A mutant, single concentration; Caspase-3 (Homo sapiens), P42574; recombinant procaspase-3 D3A, Ac-DEVD-pNA absorbance 405 nm; activation, % at 8.5 µM; hit rate 0.11% among 330,000;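 active = activation above the mean of all tested compounds plus 3 SD, cut at about 21% in these data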
Target sequence (P42574 whole entry D9A/D28A/D175A): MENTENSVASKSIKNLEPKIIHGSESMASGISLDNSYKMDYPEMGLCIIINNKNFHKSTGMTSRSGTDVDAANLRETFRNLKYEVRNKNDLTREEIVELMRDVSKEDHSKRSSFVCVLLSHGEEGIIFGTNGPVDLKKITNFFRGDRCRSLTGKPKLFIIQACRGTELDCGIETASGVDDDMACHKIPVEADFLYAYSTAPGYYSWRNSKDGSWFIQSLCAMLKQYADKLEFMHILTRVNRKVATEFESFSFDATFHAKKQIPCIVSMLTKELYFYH
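System: Procaspase-3 D3A mutant. Medium: Zinc-free 300 mM NaCl, 50 mM HEPES, 0.01% Triton X-100. Schedule: 1 h preincubation plus 2 h reaction at 25 °C. Measured by: 405 nm absorbance of p-nitroaniline, reads at 0 and 120 min. Read-out: percent activation relative to control range.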
GAA30 counter: GAA30 FXN promoter activators, confirmation, counter-screen for GAA850 frataxin promoter activator project, cell-based, luminescence, HEK293, lucGAA30, triplicate | shares compounds with FXN GAA850 act | HEK293 lucGAA30 FXN promoter luciferase, 24 h; DMSO = 0%, 5 µM ipriflavone = 100% | activation, % at 6 µM | hit rate 66% among 1,900 | AID 588350, 2011;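 active = mean activation above the mean of solvent-only control wells plus 3 SD, cut at about 22% in these data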;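 also: counterscreen of GAA850 promoter hits where activity marks nonselective or luminescence artifacts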
GAA850 confirm: FXN GAA850 promoter activators in reporter cells, confirmation, cell-based, luminescence, HEK293 lucGAA850, triplicate. HEK293 lucGAA850 FXN promoter luciferase reporter, 24 h; 100% = activation by SAHA. activation, % at 6 µM. hit rate 86% among 1,900. shares compounds with FXN GAA850 act. AID 588351, 2011;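 active = mean activation above a set limit taken from the primary screen, cut at about 8% in these data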
A number is an active result; . = inactive; / = no result shown.

SMILES	procasp7 counter	FXN GAA850 act	procasp3 activ	GAA30 counter	GAA850 confirm
Cc1c(C(=O)N2CCOCC2)sc(NC(=O)Cc2ccccc2)c1C#N	.	.	.	/	/
CCNC(=O)C1(C)CCCN(Cc2ccc(Oc3ccccc3)cc2)C1 (stereo unspecified)	/	.	/	/	/
CCCCCN(C(=O)CCC(=O)OCCOc1cccc(Cl)c1)c1c(N)n(CCCC)c(=O)[nH]c1=O	.	.	.	/	/
O=C(NCCc1ccccc1)c1ccc(NC(=O)C2CCCCC2)cc1	/	.	/	/	/
c1ccc(-n2cnnc2SCc2nc3ccccc3s2)cc1	.	7.8	.	94	26
Cc1[nH]c(C)c(S(=O)(=O)N2c3ccccc3CC2C)c1C(=O)N1CCCCC1 (stereo unspecified)	.	.	.	/	/
CC(=O)Nc1ccc(S(=O)(=O)N(C)CC(=O)OCC(=O)N2CC(C)OC(C)C2)cc1 (stereo unspecified)	.	.	.	/	/
COC(=O)c1ccc2c(=O)[nH]c(COC(=O)c3c(-c4ccccc4Cl)noc3C)nc2c1	.	.	.	/	/
COCCOC(=O)c1c(C)oc2ccc(NS(=O)(=O)c3cccs3)cc12	.	8.6	.	.	.
COc1ccnc(NCc2ccc(Cl)cc2)c1C#N	.	10	.	55	20
Cc1ccc(C2=C(c3ccc([N+](=O)[O-])cc3)C(=O)OC2)cc1C	.	.	.	/	/
Cc1ccc(N2C(=O)CC(N3CCN/C3=C3\CC/C(=C\c4ccccc4)C3=O)C2=O)cc1 (stereo unspecified)	.	.	.	/	/
Nc1nc(Nc2ccccc2)nc(NCc2ccco2)c1[N+](=O)[O-]	.	.	.	/	/
C=C1CCC2C(C)(C)[C@@H](O)CC[C@@]2(C)[C@@H]1COc1ccc2ccc(=O)oc2c1 (stereo partly specified)	.	.	.	/	/
CC/C(=C\C1CCCCC1)C(NP(=O)(c1ccccc1)c1ccccc1)c1ccccc1 (stereo unspecified)	.	13	.	30	19
Cc1ccccc1NC(=O)c1ccccc1N(C)S(=O)(=O)c1ccccc1	.	.	.	/	/
CC(C)(C)c1ccc(Cn2nnc3c(=O)[nH]c(C4CCCN(C(=O)Cc5cccs5)C4)nc32)cc1 (stereo unspecified)	.	.	.	/	/
N#CCC(=O)Nc1ccc(C(=O)OCC(=O)Nc2ccc3ccccc3c2)cc1	.	.	.	/	/
COc1cc(NC(=O)CN2C(=O)CN(C)C2=O)c(C)cc1[N+](=O)[O-]	.	.	.	/	/
C=C(C)c1sc(-c2ccccc2)nc1C	.	/	.	/	/
CCOC(=O)c1c(C)oc2ccc(NS(=O)(=O)c3cccs3)cc12	.	.	.	/	/
COc1ccccc1NS(=O)(=O)c1cc(NC(=O)/C=C/c2cccs2)ccc1N1CCOCC1	.	9.9	.	.	.
O=C(CSCCO)Nc1cccc2ccccc12	.	.	.	/	/
C=CCn1c(SC(C)C(=O)NCc2ccc3c(c2)OCO3)nc2scc(-c3ccccc3)c2c1=O (stereo unspecified)	.	7.8	.	.	10.2
Clc1cnc(Nc2cccnc2)c(Cl)c1	.	.	.	/	/
SMILES	procasp7 counter	FXN GAA850 act	procasp3 activ	GAA30 counter	GAA850 confirm
CCN1C(=O)[C@H]2[C@@H](c3ccc(C)cc3)N3C(=O)N(c4cccc(F)c4)C(=O)[C@@]3(C)[C@H]2C1=O	.	.	.	/	/
Cc1ccc(NC(=O)CSCC(=O)Nc2cc(C(F)(F)F)ccc2N2CCOCC2)cc1	.	11	.	25	11
O=C(N/N=C/c1ccc(Cl)s1)c1ccccc1[N+](=O)[O-]	.	.	.	/	/
Cc1ccc(N/N=C(\C#N)C(=N)N2CCCCC2)cc1	.	.	.	/	/
CCOC(=O)c1nc2ccccc2c(=O)[nH]1	.	8.1	.	69.3	22.6
Cc1ccc(N2C(=O)N3[C@H](c4ccc(F)cc4)[C@@H]4C(=O)N(C5CCCCC5)C(=O)[C@@H]4[C@]3(C)C2=O)cc1	.	13	.	.	.
Cc1[nH]c2ccccc2c1/C=C/c1nc2ccccc2c(=O)[nH]1	.	8.2	.	102.2	38.1
COc1cc(/C=N/O)ccc1Oc1ccc([N+](=O)[O-])cc1[N+](=O)[O-]	.	.	.	/	/
N#Cc1c(Cl)nsc1NC(=O)c1ccccc1	.	.	.	/	/
COc1cc(SC)ccc1C(=O)Nc1cccc(C2OCCCO2)c1	.	.	.	/	/
COc1ccccc1C(=O)NCCC(=O)NCC1CCCO1 (stereo unspecified)	.	.	.	/	/
COCCNc1nnc(SC(C)C(=O)Nc2ccc(-c3nc4ccc(C)cc4s3)cc2)s1 (stereo unspecified)	.	8.8	.	74	29
Cc1c2cnn(-c3ccccc3)c(=O)c2c(C)n1CCCC(=O)NCCN1CCN(C)CC1	.	.	.	/	/
Cc1ccc(Nc2nc(N)c([N+](=O)[O-])c(NCc3ccco3)n2)cc1	.	8.9	.	67	34
CC1(C(=O)NS(=O)(=O)c2ccccc2Cl)CCN1C(=O)C/C=C/c1ccccc1 (stereo unspecified)	/	.	/	/	/
Cc1cc(C)n2nc(CC#N)c(C#N)c2n1	.	.	.	/	/
Cc1ccc2nc(-c3ccc(NC(=O)COC(=O)c4cncc(Br)c4)cc3)sc2c1	/	8.4	/	107	29
OC(c1ccc(F)c(F)c1)c1nc(-c2cccc(F)c2)cs1 (stereo unspecified)	/	.	/	/	/
Cc1ccc(S(=O)(=O)N2CCN(S(C)(=O)=O)C2c2ccccc2)cc1 (stereo unspecified)	.	.	.	/	/
CCN(CC)S(=O)(=O)c1cc(NC(=O)CSc2nnc(N)s2)ccc1C	.	.	.	/	/
CC[C@@]12C(=O)N(c3cccc(C)c3)C(=O)N1[C@H](c1ccc(OC)cc1)[C@@H]1C(=O)N(C(C)(C)C)C(=O)[C@@H]12	.	12	.	29	20
COc1ccc2oc(=O)c(-c3csc(Nc4ccc(O)cc4)n3)cc2c1	.	19	.	79	24
O=C1c2ccccc2C(=O)N1CCc1c[nH]c2ccccc12	.	9.0	.	88	37

Screens: PubChem BioAssay, The Scripps Research Institute Molecular Screening Center
